Screening results from PubChem.
Shown are actives, neighbours in structure and some others; about 1.6% of the full set was active somewhere.
dFosB activator – activators of delta FosB homodimer, primary screen, biochemical, fluorescence polarization, TAMRA-CDK5 oligo, single point; Protein FosB (Mus musculus), P13346; purified delta FosB; percent of positive-control signal above neutral wells; activation, % at 25 µM; actives 0.99% (n = 340,000);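 active = mean activation above about 17%, with every replicate also reaching it, limit read from the data, passing the limit was not always enough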
Target sequence (P13346 whole entry, looked up): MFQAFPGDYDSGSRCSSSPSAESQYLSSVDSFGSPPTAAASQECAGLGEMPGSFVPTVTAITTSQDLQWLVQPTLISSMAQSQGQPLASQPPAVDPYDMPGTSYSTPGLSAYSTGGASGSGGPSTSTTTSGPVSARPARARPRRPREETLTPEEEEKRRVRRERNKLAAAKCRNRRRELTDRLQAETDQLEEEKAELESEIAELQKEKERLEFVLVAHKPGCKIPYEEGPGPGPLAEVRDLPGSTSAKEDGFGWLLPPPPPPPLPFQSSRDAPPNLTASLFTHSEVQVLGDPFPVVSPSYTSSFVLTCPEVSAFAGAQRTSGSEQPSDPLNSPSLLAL
SR-BI DiI-HDL act – activators of SR-BI mediated DiI-HDL uptake, primary screen, ldlA[mSR-BI] CHO cells, DiI fluorescence; 3 h; 100 = double the neutral-control signal; activation, % at 12.5 µM; actives 0.096% (n = 320,000);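 active = mean replicate activation of at least 60% and every replicate at or above 60%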
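Assay system: CHO ldlA[mSR-BI] cells, LDL receptor-null, SR-BI overexpressing; medium: Ham's F12 with 0.5% BSA, HEPES 25 mM, pH 7.4; also added: DiI-HDL 10 µg/mL; timing: 3 h uptake period with compound, 37 °C; signal: DiI fluorescence, bottom read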
S100A4 MyoIIA – inhibitors of S100A4-myosin IIA peptide binding, primary screen, biochemical, fluorescence polarization, TAMRA-MyoIIA peptide; inhibition, % at 10.7 µM; actives 0.14% (n = 360,000); Protein S100-A4 (Homo sapiens), P26447; AID 652163, 2013;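 active = mean inhibition of at least 70% across replicates, with every replicate also reaching that level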
Target sequence (P26447 whole entry, looked up): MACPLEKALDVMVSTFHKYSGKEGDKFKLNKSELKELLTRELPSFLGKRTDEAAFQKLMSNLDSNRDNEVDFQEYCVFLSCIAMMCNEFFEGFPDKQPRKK
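Test system – S100A4 monomer (human) · Compound – single-point compound testing · Schedule – 5 min incubation before reading · Probe or stimulus – TAMRA-labelled myosin IIA heavy-chain peptide probe, 5 nM · Benchmarks – neutral control DMSO, positive control TFP · Medium – Calcium-containing HEPES buffer, pH 7.2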
PvdQ inh – P. aeruginosa PvdQ acylase inhibitors, primary screen, biochemical, fluorescence, plate reader and imaging, single point. PvdQ acylase [Pseudomonas aeruginosa LESB58]. purified PvdQ acylase. inhibition, % at 10 µM. actives 0.063% (n = 340,000). AID 488965, 2010; in the data active = inhibition above about 30%, passing the limit was not always enough
SR-BI HDL uptake – inhibitors of SR-BI mediated HDL lipid uptake, primary screen, ldlA[mSR-BI] cells, fluorescence, single point; Scavenger receptor class B member 1 (Mus musculus), Q61009; ldlA[mSR-BI] CHO cells, DiI-HDL uptake fluorescence, 3 h; inhibition, % at 12.5 µM; actives 0.96% (n = 320,000); AID 488896, 2010;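 active = mean replicate inhibition of at least 70% and a set share of replicates each scoring 70 or more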
RAD54 branch – inhibitors of human RAD54 branch migration, primary screen, biochemical, fluorescence, single point; DNA repair and recombination protein RAD54-like (Homo sapiens), Q92698; RAD54 Holliday junction branch migration, FAM/BHQ fluorescence; inhibition, % at 10.4 µM; actives 0.14% (n = 360,000);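 active = mean normalized replicate activity at least 40 and at least half of replicates scoring 40 or more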;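 note: inhibitors cause a drop in the FAM fluorescence signal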
Each line names hits and unclear results; the compound was inactive in the other large screens.

COc1cccc2sc(Nc3nc(-c4ccncc4)cs3)nc12	SR-BI HDL uptake 80 (no result: RAD54 branch)
CCOC(=O)N/N=C/c1cn(CCCOc2ccc(C)cc2)c2ccccc12	SR-BI HDL uptake 72 (no result: S100A4 MyoIIA)
CN(Cc1ccccc1)C(=O)c1cccc(NC(=O)Cc2ccc(NC(=O)C3CCN(C(=O)C4CCCC4)CC3)cc2)c1	none
COc1ccc(CC(=O)NCc2ccc3c(c2)cc(C)n3C)cc1OC	none (no result: RAD54 branch)
CN(C)CCCN1C(=O)c2cccc3c([N+](=O)[O-])ccc(c23)C1=O	dFosB activator 19 (no result: S100A4 MyoIIA, RAD54 branch)
COc1ccc(Nc2ncnc3sc(-c4ccccc4)cc23)cc1OC	SR-BI HDL uptake 93 (no result: S100A4 MyoIIA)
CCCC(=O)Nc1ccc2c(c1)OC[C@@H](C)N(Cc1ccc(-c3ccccn3)cc1)C[C@H](C)[C@H](OC)CN(C)C2=O	S100A4 MyoIIA 109 (no result: dFosB activator, SR-BI DiI-HDL act, PvdQ inh, SR-BI HDL uptake)
C[C@H](CO)N1C[C@H](C)[C@@H](CN(C)C(=O)c2cnccn2)Oc2cc(C3=CCCC3)ccc2S1(=O)=O	none (no result: dFosB activator, SR-BI DiI-HDL act, PvdQ inh, SR-BI HDL uptake)
COc1cc(C2=NOC(C(=O)N3CCCc4ccccc43)C2)cc(OC)c1OC (centres undefined)	SR-BI HDL uptake 82 (no result: S100A4 MyoIIA)
C[C@H]1CN([C@@H](C)CO)S(=O)(=O)c2ccc(-c3ccccc3)cc2O[C@H]1CN(C)CC1CC1	none (no result: dFosB activator, SR-BI DiI-HDL act, PvdQ inh, SR-BI HDL uptake)
C[C@H](CO)N1C[C@H](C)[C@@H](CN(C)C(=O)Nc2ccc3c(c2)OCO3)Oc2ccc(NS(C)(=O)=O)cc2C1=O	none (no result: dFosB activator, SR-BI DiI-HDL act, PvdQ inh, SR-BI HDL uptake)
CO[C@H]1CN(C)C(=O)c2ccc(NC(=O)Nc3cc(F)ccc3F)cc2OC[C@@H](C)N(C(=O)c2cnccn2)C[C@H]1C	none (no result: dFosB activator, SR-BI DiI-HDL act, PvdQ inh, SR-BI HDL uptake)
O=C(Nc1ccc(C(=O)N2CCOCC2)cc1)c1cc(-c2cccnc2)nc2ccc(Br)cc12	SR-BI HDL uptake 81 (no result: RAD54 branch)
Cc1ccc(NC(=O)Cn2ncc3c([nH]c4ccccc43)c2=O)cc1Cl	dFosB activator 55
Cc1ccc(NC(=O)CN2C(=O)S/C(=C\c3ccccn3)C2=O)cc1	none (no result: RAD54 branch)
O=C(Nc1ccc(C(F)(F)F)cc1)c1ccc(NC(=O)C2CCCO2)cc1 (centres undefined)	dFosB activator 17 (no result: SR-BI DiI-HDL act, S100A4 MyoIIA, SR-BI HDL uptake)
Cc1cnc(NC(=O)c2cc3c(C)nn(-c4ccccc4)c3s2)s1	SR-BI HDL uptake 76
CCOC(=O)c1ccc(N2C(=O)C(C)=C(C)C2=O)cc1	PvdQ inh 38 (no result: S100A4 MyoIIA, RAD54 branch)
Cc1noc(C)c1NC(=O)NCC[C@H]1CC[C@@H](NC(=O)c2ccc(F)cc2)[C@H](CO)O1	none (no result: dFosB activator, SR-BI DiI-HDL act, PvdQ inh, SR-BI HDL uptake)
COc1cccc(CNC(=O)C[C@@H]2CC[C@@H](NC(=O)C3CC3)[C@H](CO)O2)c1	none (no result: dFosB activator, SR-BI DiI-HDL act, PvdQ inh, SR-BI HDL uptake)
CNC(=S)N/N=C/c1cn(CCOc2cccc(OC)c2)c2ccccc12	SR-BI HDL uptake 80 (no result: S100A4 MyoIIA, RAD54 branch)
O=C(Nc1cc(S(=O)(=O)Nc2ccccc2Cl)ccc1O)c1sc2cc(Cl)ccc2c1Cl	dFosB activator 101 (no result: S100A4 MyoIIA, RAD54 branch)
CN(C)C(=O)C[C@@H]1C[C@@H]2c3cc(NS(=O)(=O)c4ccc(F)cc4)ccc3O[C@@H]2[C@H](CO)O1	none (no result: dFosB activator, SR-BI DiI-HDL act, S100A4 MyoIIA, PvdQ inh, SR-BI HDL uptake)
C[C@@H]1CN([C@@H](C)CO)C(=O)Cc2cc(NC(=O)CCN3CCOCC3)ccc2O[C@@H]1CN(C)C	S100A4 MyoIIA 128 (no result: dFosB activator, SR-BI DiI-HDL act, PvdQ inh, SR-BI HDL uptake)
COCCN(C(=O)COC(=O)/C=C/c1ccc(C(F)(F)F)cc1)c1c(N)n(Cc2ccccc2)c(=O)[nH]c1=O	none
Cc1cc(NC(=O)c2cccs2)n(-c2nc3ccccc3[nH]2)n1	SR-BI HDL uptake 93 (no result: RAD54 branch)
CNC(=O)C[C@H]1CC[C@H]2[C@@H](COC[C@H](O)CN2Cc2ccc(Cl)c(Cl)c2)O1	none (no result: dFosB activator, SR-BI DiI-HDL act, PvdQ inh, SR-BI HDL uptake)
CCCN1C[C@H](C)[C@H](OC)CN(C)C(=O)c2cc(NC(=O)NC3CCCCC3)ccc2OC[C@@H]1C	S100A4 MyoIIA 116 (no result: dFosB activator, SR-BI DiI-HDL act, PvdQ inh, SR-BI HDL uptake)
CCCC(=O)Nc1ccc(Cl)c(NC(=O)c2cccnc2)c1	none
O=C(/C=C\c1ccccc1[N+](=O)[O-])Nc1ccccc1	none (no result: RAD54 branch)
Cc1cc(-c2ccccc2)nc(N/N=C/c2ccc([N+](=O)[O-])cc2)n1	SR-BI HDL uptake 73
CC(=O)Nc1ccc2nc(NC(=O)COc3ccccc3C)sc2c1	dFosB activator 20
Cc1c(C(=O)OCC(C)C)[nH]c2c1C(=O)CC(c1ccco1)C2 (centres undefined)	none
